Only some compounds are listed: those with a hit (about 2.9% of all), similar ones and a draw of the others.
RanGTP-Impb inh: disruptors of Ran-importin-beta complex formation – biochemical, FRET, CFP-Ran, YFP-importin-beta, homogeneous, primary screen. cell-free CFP-Ran/YFP-importin-beta FRET ratio. hit rate 1.1% among 300,000. AID 2216. inhibition, % (no concentration beside the values);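 active means more than half of the replicate wells show a fall in the fluorescence ratio signal beyond about 16%, limit read from the data, passing the limit was not always enough; inconclusive means exactly half of the replicate wells pass the set limit; inactive means fewer than half of replicates pass the limit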;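 further: 0% = DMSO wells and 100% = Ran loaded with GDP instead of GTP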
PfM18AAP inh: PfM18AAP enzyme inhibition; inhibition, % at 7.35 µM; recombinant PfM18AAP, H-Glu-NHMec fluorogenic cleavage; hit rate 1.2% among 290,000;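 active means inhibition above the campaign mean inhibition over all tested compounds plus 3 SD, cut at about 28% in these data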;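 further: 0% = plate median of test compound wells and 100% = 2 mM ZnCl2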
RBBP9 inhibitor: human RBBP9 hydrolase inhibition; O75884; recombinant RBBP9, FP-Rh probe fluorescence polarization; inhibition, % at 7.94 µM; hit rate 0.2% among 220,000; AID 1515;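 active means inhibition above the campaign mean of all tested compounds plus 3 SD, cut at about 14% in these data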;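 further: plate controls were DMSO wells with RBBP9 for no effect and wells lacking RBBP9 protein for full effect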
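System: RBBP9 protein / Quantity: 2.5 µM RBBP9 dispensing solution, before mixing / Also added: Serine-hydrolase probe FP-Rh, 375 nM pre-mixing / Dosing: 7.94 µM single dose, 0.794% DMSO / Timing: enzyme-compound preincubation 30 min, then probe labeling 45 min, 25 °C / Signal: FP readout at 525/598 nm / Controls: DMSO-treated enzyme wells and wells lacking RBBP9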
Runt-CBFb FRET: Runt domain-CBFb interaction inhibition. hit rate 0.46% among 220,000. Q01196+Q13951. Cerulean-Runt/Venus-CBFb FRET ratio 530/480, 1 h. inhibition, % at 20 µM;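 active means inhibition over about 50% at 20 µM in the single-dose screen, limit read from the data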;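 further: 0% = DMSO wells and 100% = excess unlabeled CBFb competitor control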
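Doses: 20 µM compound in 1% DMSO | Material: Cerulean-labeled Runt domain protein | Amount: Each fluorescent fusion protein 100 nM | Schedule: Two 1 h room-temperature incubations shielded from light | Measured by: FRET fluorescence | Evaluation: Loss of energy transfer signal | Controls: Unlabeled CBFb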
Hck-Nef inh: human Hck-Nef kinase inhibition. hit rate 0.68% among 220,000. Recombinant Hck-YEEI plus Nef, Z-Lyte FRET kinase assay. inhibition, % at 20 µM. AID 463187. P08631;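 active means Hck-Nef kinase inhibition above about 50%, limit read from the data; inactive means inhibition below that limit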;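 further: 0% = DMSO with Hck plus Nef and 100% = Hck alone without Nef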
Target sequence (P08631 whole entry, looked up): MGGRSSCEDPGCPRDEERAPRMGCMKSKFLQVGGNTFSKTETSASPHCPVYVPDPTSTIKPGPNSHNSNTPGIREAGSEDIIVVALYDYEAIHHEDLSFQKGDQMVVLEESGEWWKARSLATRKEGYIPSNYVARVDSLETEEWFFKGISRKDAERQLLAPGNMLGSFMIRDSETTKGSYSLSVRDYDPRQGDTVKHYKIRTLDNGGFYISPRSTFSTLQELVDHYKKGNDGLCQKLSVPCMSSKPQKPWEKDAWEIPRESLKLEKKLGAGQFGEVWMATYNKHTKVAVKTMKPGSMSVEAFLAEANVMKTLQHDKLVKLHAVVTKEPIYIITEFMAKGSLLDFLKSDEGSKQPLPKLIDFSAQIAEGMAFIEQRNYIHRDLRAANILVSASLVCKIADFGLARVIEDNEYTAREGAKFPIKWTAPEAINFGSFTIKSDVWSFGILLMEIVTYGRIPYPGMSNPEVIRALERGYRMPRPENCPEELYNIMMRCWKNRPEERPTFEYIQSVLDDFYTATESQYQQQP
Runt-SMMHC FRET: inhibitors of human RUNX1 Runt domain binding to CBFb-SMMHC | inhibition, % at 20 µM | Q01196+Q13951 | Cerulean-Runt/Venus-CBFb-SMMHC FRET ratio 530/480, 1 h | hit rate 0.74% among 220,000;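 active means mean inhibition across duplicate retests at 20 µM reaching about 50%, limit read from the data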;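 further: 0% = DMSO wells and 100% = wells with excess untagged CBFb-SMMHC; inhibitors lower the FRET ratio by blocking Runt binding to CBFb-SMMHC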
The depositor's hits bear a star; ? = inconclusive; / = no result given; + = active, no number.

SMILES	RanGTP-Impb inh	PfM18AAP inh	RBBP9 inhibitor	Runt-CBFb FRET	Hck-Nef inh	Runt-SMMHC FRET
COc1cc(-c2nnc(COC(=O)c3nn(CC(C)C)c(=O)c4ccccc34)o2)cc(OC)c1OC	6	/	/	/	/	/
OCCNc1nc(-c2ccccc2)c2cc(Cl)ccc2n1	1	11	-6	49	12	90*
Cc1ncc(CO)c(/C=N/NC(=O)c2ccc(Br)cc2)c1O	21*	12	-5	19	-4	58*
Oc1c(N=Nc2ccccc2)sc2ccccc12	29*	0	-10	-6	18	-10
S=c1[nH]nc(-c2ccco2)n1/N=C/c1ccc(Cl)cc1	3	31*	-1	12	0	7
CCOC(=O)c1c(N)sc2c1CCN(CCc1ccccc1)C2	72*	29*	/	/	/	/
O=C(/C=C/c1ccc(O)c(O)c1)OC(Cc1ccc(O)c(O)c1)C(=O)O (stereo unspecified)	-9	89*	/	/	/	/
NS(=O)(=O)c1ccc(N=Nc2ccc(O)c3ncccc23)cc1	-5	8	/	/	/	/
CC(C)c1cc(=O)oc2c3c4c(cc12)CCCN4CCC3	29*	-1	2	14	52*	-3
O=C(Nc1ccc(-c2nc3ccccc3o2)cc1)c1ccc2c(c1)OCO2	0	3	0	1	1	0
COCCNC(=S)Nc1ccc([N+](=O)[O-])cc1C	0	6	-3	8	8	-1
N=C1SCC(=O)N1/N=C/c1ccccc1	-1	-4	-3	1	19	0
O=C1OCCN1C(=O)[C@H]1[C@H](c2ccc(Cl)cc2)C(c2cccc(Cl)c2)=NN1c1ccccc1	30*	-5	-9	28	11	57
CC(=O)c1ccc(NC(=O)C[n+]2cccc(C)c2)cc1	-3	-18	/	/	/	/
O=c1c2ccccc2oc2cc(NCCCN3CCOCC3)ccc12	46*	-11	/	/	/	/
COc1ccc2nccc(C(N)=O)c2c1	1	-4	7	-1	6	0
COC(=O)C1C(O)CCC2CN3CCc4c([nH]c5ccccc45)C3CC21 (stereo unspecified)	65*	/	/	8	12	71*
CCOC(=O)C1CCCN(C(=O)CCn2nnnc2CN2CCOCC2)C1 (stereo unspecified)	2	-3	/	/	/	/
Fc1ccc(C2CC(c3cccs3)=NN2c2ccccc2)cc1 (stereo unspecified)	1	12	-2	25	39	79*
CN(C)S(=O)(=O)c1cccc(NC(=S)N/N=C/C(c2ccccc2)c2ccccc2)c1	-5	32*	-10	0	-2	2
O=C(Nc1nnc(SCC(=O)N2CCCc3ccccc32)s1)c1cccc2ccccc12	0	-11	-2	0	4	3
CCOC(=O)c1c2ccccc2[n+]([O-])n1CCO	-1	/	/	/	/	/
Cc1ccc(C(=O)C(C)OC(=O)Cn2[nH]c(=O)c3ccccc3c2=O)cc1C (stereo unspecified)	-2	-2	/	/	/	/
CCCCN(C1CCS(=O)(=O)C1)S(=O)(=O)c1ccc(OC)cc1 (stereo unspecified)	5	/	/	/	/	/
Oc1ccccc1C(=S)N1CCN(C(=S)c2ccccc2O)CC1	0	29*	/	/	/	/
SMILES	RanGTP-Impb inh	PfM18AAP inh	RBBP9 inhibitor	Runt-CBFb FRET	Hck-Nef inh	Runt-SMMHC FRET
Cn1cc([N+](=O)[O-])c(C(=O)n2cccn2)n1	-1	0	1	1	3	0
CCC(C)n1ncn(-c2ccc(N3CCN(c4ccc(OCC5COC(Cn6cncn6)(c6ccc(Cl)cc6Cl)O5)cc4)CC3)cc2)c1=O (stereo unspecified)	3	-4	-9	2	/	-5
Oc1oc(-c2ccccc2)nc1C=Nc1cccc2ccccc12	27*	7	-11	1	0	9
CC(Oc1ccccc1Cl)C(=O)Nc1ccccc1C(=O)N1CCOCC1 (stereo unspecified)	-2	-2	/	/	/	/
CCCCOc1ccc(C(=O)Nn2cnnc2)cc1	6	21	-9	3	-12	1
Cc1ccc(CNC(=O)/C(C#N)=C\c2ccc(N(C)C)cc2)cc1	72*	3	-6	12	3	61*
O=C(NCCNc1ccc([N+](=O)[O-])cc1)c1ccccc1F	3	-8	/	/	/	/
CCCCn1c(NC(=O)c2ccccc2Cl)c(C#N)c2nc3ccccc3nc21	-5	19	-10	84*	4	60*
N#CC1(C#N)CC(C=O)=C(N)C1(C#N)CC(=O)c1ccc(F)cc1 (stereo unspecified)	33*	7	-12	21	0	51*
COC(=O)c1c(NC(=O)c2ccco2)sc2c1CCN(C(C)=O)C2	?	-4	/	/	/	/
N#C/C(=C(/O)COC(=O)CCc1ccc(S(=O)(=O)N2CCOCC2)cc1)c1nc2ccccc2[nH]1	29*	5	-4	13	7	49
O=c1ccc2ccccc2n1Cc1cccc(F)c1	1	-8	/	/	/	/
CS(=O)(=O)O/N=C1\CCCCC1c1ccc([N+](=O)[O-])cc1[N+](=O)[O-] (stereo unspecified)	3	0	/	/	/	/
CCCCCn1c(=NC(C)=O)c(C#N)cc2c(=O)n3ccccc3nc21	108*	-3	-8	16	34	42
CC1CN(c2ccc(NC(=S)Nc3ccc(N4CC(C)OC(C)C4)cc3)cc2)CC(C)O1 (stereo unspecified)	2	29*	0	6	10	0
CCC(C)c1ccccc1N1CC(C(=O)Nc2cccc(S(=O)(=O)N3CCOCC3)c2)CC1=O (stereo unspecified)	-2	-4	/	/	/	/
O=C(Nc1ccccc1F)Nc1ccccc1F	-1	0	0	-2	-8	-2
CCc1ccccc1NC(=O)CC(=O)Nc1ccccc1CC	1	-8	/	/	/	/
O=C(Nc1nc2ccccc2s1)c1cc2c(s1)-c1ccccc1OC2	37*	-8	-8	19	36	59*
O=C(O)CCNc1cc(N2CCN(C(=O)c3ccco3)CC2)c2noc3c2c1C(=O)c1ccccc1-3	-39	35*	/	/	/	/
COCCNC(=O)/C(C#N)=C/c1c(N2CCN(C)CC2)nc2ccccn2c1=O	97*	6	/	/	/	/
NC(=O)C1(N2CCCCC2)CCN(C(=S)Nc2ccccc2)CC1	?	3	-1	1	1	1
CCN(CC)c1ccc2c(C)c(-c3ccc(N)cc3)c(=O)oc2c1	136*	4	-8	48	7	64*
Cc1onc(-c2ccc(Cl)cc2Cl)c1C(=O)/C=C/N(C)C	-1	-1	5	0	22	-1
COc1ccc(OC)c(/C=C2\SC(=S)N(NS(=O)(=O)c3ccccc3)C2=O)c1	-6	-2	/	/	/	/
CCCCn1c(N)c(N(CCC(C)C)C(=O)c2ccc([N+](=O)[O-])s2)c(=O)[nH]c1=O	-4	/	/	/	/	/
Cc1c2c(n3c(nc4ccccc43)c1C#N)N(CCN1CCOCC1)CC2	112*	0	-6	/	76*	/
Fc1ccccc1NC(=S)NNc1ncc(C(F)(F)F)cc1Cl	4	28*	2	8	3	-5

Compound activity as filed in PubChem BioAssay.
